Legend:
SirT1 [1] = target: T1, SirT1 (Homo sapiens, UniProt Q96EB6); settings: NAD+ as substrate on SIRT1; cited from earlier work
T1 sequence (Q96EB6 1-747): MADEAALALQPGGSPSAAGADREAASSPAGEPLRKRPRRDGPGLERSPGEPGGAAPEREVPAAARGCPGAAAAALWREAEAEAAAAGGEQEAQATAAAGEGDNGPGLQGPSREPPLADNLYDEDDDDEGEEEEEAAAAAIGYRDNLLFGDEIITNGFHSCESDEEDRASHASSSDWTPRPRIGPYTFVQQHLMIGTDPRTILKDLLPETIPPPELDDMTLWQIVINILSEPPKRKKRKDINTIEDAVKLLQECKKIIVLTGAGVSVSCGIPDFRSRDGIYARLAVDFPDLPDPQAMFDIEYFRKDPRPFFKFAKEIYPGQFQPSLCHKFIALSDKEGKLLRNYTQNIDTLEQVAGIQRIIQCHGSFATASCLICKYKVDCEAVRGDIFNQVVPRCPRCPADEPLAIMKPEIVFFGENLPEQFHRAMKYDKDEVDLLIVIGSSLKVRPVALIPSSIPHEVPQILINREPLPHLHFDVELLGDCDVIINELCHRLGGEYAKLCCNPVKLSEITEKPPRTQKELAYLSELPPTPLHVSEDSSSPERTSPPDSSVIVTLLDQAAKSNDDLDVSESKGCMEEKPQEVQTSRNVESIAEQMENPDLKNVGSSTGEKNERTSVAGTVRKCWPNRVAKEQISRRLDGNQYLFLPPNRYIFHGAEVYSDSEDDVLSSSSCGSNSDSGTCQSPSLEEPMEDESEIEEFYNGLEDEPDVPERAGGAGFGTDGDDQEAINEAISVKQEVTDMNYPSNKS

SirT2 = target: T2, SirT2 (Homo sapiens, UniProt Q8IXJ6); test: Inhibition of sirtuin-catalyzed deacetylation, SirT2; type: biochemical
T2 sequence (Q8IXJ6 1-389): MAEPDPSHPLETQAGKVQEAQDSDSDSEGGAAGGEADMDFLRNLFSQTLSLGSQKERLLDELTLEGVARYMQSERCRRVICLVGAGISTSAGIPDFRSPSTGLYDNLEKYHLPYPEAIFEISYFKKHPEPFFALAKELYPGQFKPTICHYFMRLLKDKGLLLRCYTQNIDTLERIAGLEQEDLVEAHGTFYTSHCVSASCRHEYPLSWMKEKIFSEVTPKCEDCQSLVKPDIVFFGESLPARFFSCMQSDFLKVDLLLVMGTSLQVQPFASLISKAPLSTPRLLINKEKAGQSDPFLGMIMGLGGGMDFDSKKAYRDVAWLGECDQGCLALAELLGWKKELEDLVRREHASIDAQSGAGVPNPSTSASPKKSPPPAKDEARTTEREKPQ

SirT1 [2] = target: T1, SirT1; test: Inhibition of sirtuin-catalyzed deacetylation, SirT1; type: biochemical
Method in brief: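 Purified SirT1 was incubated with NAD+, the test compound and an acetylated peptide substrate at 37 °C for 30–60 min. Activity was expressed as percent remaining, with uninhibited set at 100%, and plotted against log[test compound] in nM. IC50 came from a fit to v(%) = v(%)I − [v(%)I(10^x)/(10^x + IC50)].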

Af2Sir2 = target: T3, Af2Sir2 (Archaeoglobus fulgidus, UniProt O30124); test: Inhibition of sirtuin-catalyzed deacetylation, Af2Sir2; type: biochemical
T3 sequence (O30124 1-253): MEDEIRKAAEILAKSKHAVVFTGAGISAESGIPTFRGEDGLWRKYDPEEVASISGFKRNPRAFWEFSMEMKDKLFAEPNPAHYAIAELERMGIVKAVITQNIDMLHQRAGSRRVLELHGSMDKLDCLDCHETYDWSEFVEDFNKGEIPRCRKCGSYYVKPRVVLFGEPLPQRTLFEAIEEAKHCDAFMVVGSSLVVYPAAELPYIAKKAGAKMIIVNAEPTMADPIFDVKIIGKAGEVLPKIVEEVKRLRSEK

Yeast Sir2 = Yeast Sir2 (Saccharomyces cerevisiae, UniProt P06700); test: Inhibition of sirtuin-catalyzed deacetylation, yeast Sir2; type: biochemical
Sequence of Yeast Sir2 (P06700 whole entry): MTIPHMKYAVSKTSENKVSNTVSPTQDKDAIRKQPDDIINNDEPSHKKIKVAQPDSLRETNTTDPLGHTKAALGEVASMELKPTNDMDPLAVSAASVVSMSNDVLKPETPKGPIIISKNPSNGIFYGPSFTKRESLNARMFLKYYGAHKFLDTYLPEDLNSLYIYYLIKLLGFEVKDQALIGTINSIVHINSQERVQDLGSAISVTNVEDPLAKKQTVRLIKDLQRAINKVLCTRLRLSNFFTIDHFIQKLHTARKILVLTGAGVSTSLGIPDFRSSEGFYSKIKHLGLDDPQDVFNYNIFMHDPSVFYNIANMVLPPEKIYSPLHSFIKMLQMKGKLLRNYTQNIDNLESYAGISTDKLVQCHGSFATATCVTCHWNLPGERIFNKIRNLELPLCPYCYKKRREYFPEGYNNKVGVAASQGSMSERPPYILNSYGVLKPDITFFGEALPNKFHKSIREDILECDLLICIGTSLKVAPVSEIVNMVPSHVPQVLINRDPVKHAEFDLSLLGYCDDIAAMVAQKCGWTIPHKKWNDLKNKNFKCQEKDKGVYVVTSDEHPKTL

SMILES	Km (SirT1 [1]) [µM]	IC50 (SirT2) [µM]	IC50 (SirT1 [2]) [µM]	Ki (SirT1 [2]) [µM]	IC50 (Af2Sir2) [µM]	IC50 (Yeast Sir2) [µM]
NC(=O)c1ccc[n+]([C@@H]2O[C@H](COP(=O)([O-])OP(=O)(O)OC[C@H]3O[C@@H](n4cnc5c(N)ncnc54)[C@H](O)[C@@H]3O)[C@@H](O)[C@H]2O)c1 [NAD^+]	165					
COC(=O)[C@H](C)NC(=O)[C@H](C)NC(=O)[C@H](CCCCNC(C)=S)NC(=O)c1ccc([N+](=O)[O-])cc1 [compound 1, N^α-4-nitrobenzoyl-N^ε-thioacetyl-lysinyl-alaninyl-alanine methyl ester]		13.1 ± 0.54	6.5 ± 1	0.611	131 ± 26	19.5 ± 5.8

Reference: paper PMC3135177 (Organic & biomolecular chemistry, 2010)
